Results reported in ChEMBL document CHEMBL3596140, “Bisleuconothine A Induces Autophagosome Formation by Interfering with AKT-mTOR Signaling Pathway” (J Nat Prod, 2015).
Calls of active or inactive are those of the source. No cut-off for these calls is given here.

Tests used:
A549 [1] = experiment: Prevention of autophagosome degradation in human A549 cells assessed as upregulation of p62 expression at 5 uM after 6 hrs by Western blot analysis; type: functional, cell-based
Procedure, shortened: (§1)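 A549 cells kept in serum-free medium for 1 h, then exposed to 6 μM compound or 5 μM everolimus, with or without bafilomycin A1 (400 nM), for 6 h. LC3 and p62 levels in lysates assessed by Western blot to follow autophagic flux.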

A549 [2] = experiment: Induction of autophagy in human A549 cells assessed as increase in conversion of LC3-1 to LC3-2 at 5 uM after 6 hrs by Western blot analysis; type: functional, cell-based; procedure, shortened: as §1
A549 [3] = experiment: Induction of autophagic punctation in human A549 cells assessed as increase of puncta with LC3 at 5 uM after 6 hrs by immunofluorescence staining-based microscopic analysis relative to control; type: functional, cell-based
Procedure, shortened: (§2)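 A549 cells on chamber slides placed in serum-free medium for 1 h, then exposed for 6 h to 6 μM compound, 5 μM everolimus or 400 nM bafilomycin A1. Fixed in ice-cold methanol for 15 min at −20 °C and blocked. Stained for LC3B, LAMP2 and p62 with Alexa Fluor 488/546/647 secondaries, mounted with DAPI, and puncta assessed by fluorescence microscopy.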

A549 [4] = experiment: Induction of autophagic punctation in human A549 cells assessed as increase of puncta with p62 at 5 uM after 6 hrs by immunofluorescence staining-based microscopic analysis relative to control; type: functional, cell-based; procedure, shortened: as §2
[5] = target: Serine/threonine-protein kinase mTOR (Homo sapiens) (UniProt P42345); experiment: Inhibition of mTOR phosphorylation at ser2448 in human A549 cells at 5 uM after 3 to 24 hrs by Western blot analysis; type: cell-based
Procedure, shortened: (§3)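 A549 total lysates harvested 3, 6, 12 or 24 h after exposure to 6 μM compound or 5 μM everolimus. Western blot on PVDF with antibodies to phospho-mTOR Ser2448, phospho-AKT Thr308 and Ser473, phospho-p70S6K Thr389, phospho-PDK1 Ser241 and PRAS40 Thr246, alongside total proteins and β-actin.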

[6] = target: Serine/threonine-protein kinase mTOR (Homo sapiens) (UniProt P42345); experiment: Inhibition of mTOR in human A549 cells assessed as downregulation of p70S6K phosphorylation at thr389 at 5 uM after 3 to 24 hrs by Western blot analysis; type: cell-based; procedure, shortened: as §3
A549 [7] = experiment: Inhibition of AKT in human A549 cells assessed as downregulation of PRAS40 phosphorylation at thr246 at 5 uM after 3 to 12 hrs by Western blot analysis; type: cell-based; procedure, shortened: as §3

- inhibition [5]: Active
- inhibition [6]: Active
SMILES: CO[C@H]1C[C@@H]2CC[C@@H](C)[C@@](O)(O2)C(=O)C(=O)N2CCCC[C@H]2C(=O)O[C@H]([C@H](C)C[C@@H]2CC[C@@H](OCCO)[C@H](OC)C2)CC(=O)[C@H](C)/C=C(\C)[C@@H](O)[C@@H](OC)C(=O)[C@H](C)C[C@H](C)/C=C/C=C/C=C/1C
- Activity (A549 [1]): inactive
- Activity (A549 [2]): Active
- Activity (A549 [3]): inactive
- Activity (A549 [4]): inactive
- inhibition (A549 [7]): inactive
